Test results as given in ChEMBL document CHEMBL4145461, “Novel non-sulfonamide 5-HT6 receptor partial inverse agonist in a group of imidazo[4,5-b]pyridines with cognition enhancing properties” (Eur J Med Chem, 2018).
Activity calls are given as the source filed them. No cut-off for these calls is given here.

Experiments:
[1] = target: T1, 5-hydroxytryptamine receptor 6 (Homo sapiens, UniProt P50406); assay: Displacement of [3H]-LSD from human 5HT6R expressed in HEK293 cell membranes after 1 hr by microbeta counting method
T1 sequence (P50406 whole entry): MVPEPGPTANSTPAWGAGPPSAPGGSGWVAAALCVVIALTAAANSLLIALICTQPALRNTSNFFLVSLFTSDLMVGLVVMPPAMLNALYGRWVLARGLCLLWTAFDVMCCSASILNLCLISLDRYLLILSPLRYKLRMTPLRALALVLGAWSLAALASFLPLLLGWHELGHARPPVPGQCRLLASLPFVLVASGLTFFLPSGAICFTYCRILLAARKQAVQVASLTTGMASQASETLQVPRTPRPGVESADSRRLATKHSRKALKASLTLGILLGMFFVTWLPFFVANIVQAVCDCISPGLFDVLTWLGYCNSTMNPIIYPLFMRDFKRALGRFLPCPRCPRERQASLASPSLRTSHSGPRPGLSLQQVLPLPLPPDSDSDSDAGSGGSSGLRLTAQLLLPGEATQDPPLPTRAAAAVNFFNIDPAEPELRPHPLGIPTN
Outline: (§1)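 HEK293 (5-HT1A, 5-HT6, 5-HT7b, D2L) or CHO-K1 (5-HT2A) membranes, all Tris–HCl with 4 mM MgCl2 plus receptor-specific EDTA/pargyline/ascorbate (D2L adds NaCl, KCl, CaCl2). Nonspecific binding: 10 μM 5-HT (5-HT1A, 5-HT7), chlorpromazine (5-HT2A), methiothepine (5-HT6), haloperidol (D2L). Triplicate, 7–8 concentrations (10⁻¹¹–10⁻⁴ M), filtration; Ki via Cheng–Prusoff, mean of three experiments. Incubation 1 h 37 °C; 5-HT1A 1 h and 5-HT2A 1.5 h, room temperature.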

[2] = target: T2, 5-hydroxytryptamine receptor 1A (Homo sapiens, UniProt P08908); assay: Displacement of [3H]-8-OH-DPAT from human 5HT1AR expressed in HEK293 cell membranes after 1 hr by microbeta counting method
T2 sequence (P08908 whole entry): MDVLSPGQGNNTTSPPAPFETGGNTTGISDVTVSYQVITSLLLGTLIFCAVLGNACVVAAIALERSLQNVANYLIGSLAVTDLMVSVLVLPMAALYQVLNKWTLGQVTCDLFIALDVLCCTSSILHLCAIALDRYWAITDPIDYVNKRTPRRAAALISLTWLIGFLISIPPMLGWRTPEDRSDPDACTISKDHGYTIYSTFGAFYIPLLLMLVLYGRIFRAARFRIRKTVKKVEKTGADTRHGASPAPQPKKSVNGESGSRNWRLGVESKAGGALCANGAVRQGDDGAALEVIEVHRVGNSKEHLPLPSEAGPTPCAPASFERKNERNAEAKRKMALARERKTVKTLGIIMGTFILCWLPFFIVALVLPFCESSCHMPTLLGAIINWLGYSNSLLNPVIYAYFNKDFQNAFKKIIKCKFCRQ
Outline: as §1, with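 “experiments.” for “experiments. Incubation 1 h 37 °C; 5-HT1A 1 h and 5-HT2A 1.5 h, room temperature.”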

[3] = target: 5-hydroxytryptamine receptor 2A (Homo sapiens, UniProt P28223); assay: Displacement of [3H]-Ketanserin from human 5HT2AR expressed in CHO-K1 cell membranes after 1.5 hrs by microbeta counting method
Sequence of 5-hydroxytryptamine receptor 2A (P28223 whole entry): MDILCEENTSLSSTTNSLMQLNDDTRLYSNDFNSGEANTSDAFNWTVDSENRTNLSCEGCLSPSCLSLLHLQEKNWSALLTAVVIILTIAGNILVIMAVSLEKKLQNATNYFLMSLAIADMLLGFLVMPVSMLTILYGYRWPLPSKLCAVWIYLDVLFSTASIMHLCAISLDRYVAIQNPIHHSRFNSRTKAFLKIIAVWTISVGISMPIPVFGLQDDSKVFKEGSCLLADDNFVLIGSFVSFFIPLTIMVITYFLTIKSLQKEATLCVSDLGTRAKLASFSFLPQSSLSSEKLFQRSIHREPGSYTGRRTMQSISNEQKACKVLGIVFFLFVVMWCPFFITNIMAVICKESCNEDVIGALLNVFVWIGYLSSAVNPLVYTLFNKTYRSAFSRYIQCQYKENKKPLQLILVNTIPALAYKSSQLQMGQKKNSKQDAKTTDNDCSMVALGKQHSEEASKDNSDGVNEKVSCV
Outline: as §1, with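 “experiments.” for “experiments. Incubation 1 h 37 °C; 5-HT1A 1 h and 5-HT2A 1.5 h, room temperature.”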

D(2) dopamine receptor = D(2) dopamine receptor (Homo sapiens, UniProt P14416); assay: Displacement of [3H]-Raclopride from human dopamine D2L receptor expressed in HEK293 cell membranes after 1 hr by microbeta counting method; outline: as §1
Sequence of D(2) dopamine receptor (P14416 whole entry): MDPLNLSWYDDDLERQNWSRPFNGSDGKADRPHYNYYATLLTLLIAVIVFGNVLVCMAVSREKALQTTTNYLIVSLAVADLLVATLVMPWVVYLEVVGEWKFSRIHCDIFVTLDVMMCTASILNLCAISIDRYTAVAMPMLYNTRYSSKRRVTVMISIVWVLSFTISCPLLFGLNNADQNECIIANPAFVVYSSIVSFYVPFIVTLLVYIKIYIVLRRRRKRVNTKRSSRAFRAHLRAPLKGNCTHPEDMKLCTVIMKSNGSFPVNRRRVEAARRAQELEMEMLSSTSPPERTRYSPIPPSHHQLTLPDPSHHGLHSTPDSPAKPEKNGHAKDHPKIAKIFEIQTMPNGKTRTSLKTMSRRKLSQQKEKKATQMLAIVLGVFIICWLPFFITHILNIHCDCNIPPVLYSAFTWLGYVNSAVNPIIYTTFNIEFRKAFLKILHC

[4] = target: 5-hydroxytryptamine receptor 7 (Homo sapiens, UniProt P34969); assay: Displacement of [3H]-5-CT from human 5HT7BR expressed in HEK293 cell membranes after 1 hr by microbeta counting method; outline: as §1
Sequence of 5-hydroxytryptamine receptor 7 (P34969 whole entry): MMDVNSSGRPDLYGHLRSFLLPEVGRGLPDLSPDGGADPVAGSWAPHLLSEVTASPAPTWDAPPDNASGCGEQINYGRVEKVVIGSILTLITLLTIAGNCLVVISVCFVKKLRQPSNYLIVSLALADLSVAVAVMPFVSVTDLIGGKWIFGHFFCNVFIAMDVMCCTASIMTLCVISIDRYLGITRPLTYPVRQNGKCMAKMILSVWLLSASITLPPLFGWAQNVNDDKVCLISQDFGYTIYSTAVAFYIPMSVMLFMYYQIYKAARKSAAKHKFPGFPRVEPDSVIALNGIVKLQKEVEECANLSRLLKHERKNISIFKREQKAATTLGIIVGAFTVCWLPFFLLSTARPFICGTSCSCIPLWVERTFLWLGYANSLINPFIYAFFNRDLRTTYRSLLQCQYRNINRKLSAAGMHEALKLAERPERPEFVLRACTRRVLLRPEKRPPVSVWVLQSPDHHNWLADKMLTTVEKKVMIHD

[5] = target: T1, 5-hydroxytryptamine receptor 6; assay: Antagonist activity at 5HT6R (unknown origin) transfected in NG108-15 cells co-transfected with CAMYEL assessed as reduction in cAMP levels after 5 mins by Coelanterazine H-based BRET assay; format: functional, cell-based
[6] = target: T1, 5-hydroxytryptamine receptor 6; assay: Binding affinity to 5HT6R (unknown origin)
Rattus norvegicus [7] = assay: Reversal of SCOP-induced cognitive impairment in Sprague-Dawley rat assessed as reduction in time spent exploring novel object over familiar object at 0.3 mg/kg, po administered 120 mins before familiarization phase measured for 3 mins post familiarization phase by novel object recognition assay; format: functional, organism-based
Rattus norvegicus [8] = assay: Reversal of SCOP-induced cognitive impairment in Sprague-Dawley rat assessed as reduction in time spent exploring novel object over familiar object at 1 mg/kg, po administered 120 mins before familiarization phase measured for 3 mins post familiarization phase by novel object recognition assay; format: functional, organism-based
Outline: (§2)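 Male Sprague–Dawley rats, habituated to the arena 5 min 24 h before testing. PCP (5 mg/kg i.p., 45 min) or scopolamine (1.25 mg/kg i.p., 30 min) given before familiarization trial T1; test compound or donepezil given p.o. 120 min before T1. T1 and T2 each last 3 min, separated by an inter-trial interval. DI = (EB−EA)/(EA+EB) from T2 exploration time; 8–10 rats/group; ANOVA with Newman–Keuls.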

Rattus norvegicus [9] = assay: Reversal of PCP-induced cognitive impairment in Sprague-Dawley rat assessed as reduction in time spent exploring novel object over familiar object at 0.3 to 1 mg/kg, po administered 120 mins before familiarization phase measured for 3 mins post familiarization phase by novel object recognition assay; format: functional, organism-based; outline: as §2

Ki [1] | Structure (SMILES) | further results
101 nM | Cc1nc2c(N3CCNCC3)ccnc2n1Cc1ccccc1 | –
80 nM | CC(C)c1nc2c(N3CCNCC3)ccnc2n1Cc1ccc(F)cc1 | –
26 nM | Cc1cccc(Cn2c(C)nc3c(N4CCNCC4)ccnc32)c1 | –
126 nM | CC(C)c1nc2c(N3CCNCC3)nccc2n1Cc1cccc(Cl)c1 | –
177 nM | CCc1nc2c(N3CCNCC3)ccnc2n1Cc1ccccc1Cl | –
– | CC(C)c1nc2c(N3CCNCC3)ccnc2n1Cc1cccc(Cl)c1 | Ki [2]: 2280 nM; Ki [3]: 694 nM; Ki (D(2) dopamine receptor): 2940 nM; Ki [4]: 7140 nM
108 nM | CCC(CC)c1nc2c(N3CCNCC3)ccnc2n1Cc1ccccc1Cl | –
374 nM | Cc1nc2c(N3CCNCC3)nccc2n1Cc1ccccc1 | –
42 nM | CCC(CC)c1nc2c(N3CCNCC3)ccnc2n1Cc1cccc(C)c1 | –
7 nM | CCc1nc2c(N3CCNCC3)ccnc2n1Cc1cccc(Cl)c1 | Ki [2]: 1350 nM; IC50 [5]: 51.9 nM; Ki [3]: 449 nM; Ki (D(2) dopamine receptor): 6100 nM; Ki [4]: 8750 nM
317 nM | Cc1nc2c(N3CCNCC3)ccnc2n1Cc1ccc(F)cc1 | –
162 nM | Fc1ccc(-c2nc3c(N4CCNCC4)ccnc3n2Cc2cccc(F)c2)cc1 | –
– | O=S(=O)(c1ccccc1)n1ncc2c(N3CCNCC3)nccc21 | Ki [6]: 5 nM
312 nM | Cc1nc2c(N3CCNCC3)ccnc2n1CCc1cccc(Cl)c1 | –
62 nM | Cc1nc2c(N3CCNCC3)ccnc2n1Cc1cccc(C(F)(F)F)c1 | –
450 nM | c1ccc(Cn2cnc3c(N4CCNCC4)nccc32)cc1 | –
21 nM | Cc1nc2c(N3CCNCC3)ccnc2n1Cc1cccc(Cl)c1 | –
30 nM | CCC(CC)c1nc2c(N3CCNCC3)ccnc2n1Cc1cccc(Cl)c1 | –
13 nM | CC(C)c1nc2c(N3CCNCC3)ccnc2n1Cc1cccc(F)c1 | Ki [2]: 5930 nM; IC50 [5]: 69.5 nM; Ki [3]: 475 nM; Ki (D(2) dopamine receptor): 3440 nM; Ki [4]: 11900 nM
110 nM | c1ccc(Cn2cnc3c(N4CCNCC4)ccnc32)cc1 | –
1300 nM | Fc1cccc(CCn2cnc3c(N4CCNCC4)ccnc32)c1 | –

Ki [1] | Structure (SMILES) | further results
107 nM | CC(C)c1nc2c(N3CCNCC3)ccnc2n1Cc1ccc(Cl)cc1 | –
– | NC(=O)NC[C@@H]1CCCc2cc(S(=O)(=O)c3cccc(F)c3)ccc21 | Ki [6]: 0.2 nM
165 nM | Clc1cccc(Cn2c(-c3cccs3)nc3c(N4CCNCC4)ccnc32)c1 | –
165 nM | COc1cccc(Cn2c(CC(C)(C)C)nc3c(N4CCNCC4)ccnc32)c1 | –
80 nM | CC(C)c1nc2c(N3CCNCC3)ccnc2n1CCc1cccc(Cl)c1 | –
320 nM | Clc1cccc(Cn2cnc3c(N4CCNCC4)nccc32)c1 | –
142 nM | Cc1cccc(Cn2c(CC(C)(C)C)nc3c(N4CCNCC4)ccnc32)c1 | –
36 nM | CCc1nc2c(N3CCNCC3)ccnc2n1Cc1ccccc1 | –
337 nM | COc1ccccc1Cn1c(C)nc2c(N3CCNCC3)ccnc21 | –
– | COc1cc2c(cc1OC)C(=O)C(CC1CCN(Cc3ccccc3)CC1)C2 (stereo not drawn) | Activity (Rattus norvegicus [7]): inactive; Activity (Rattus norvegicus [8]): Active
– | O=S(=O)(c1ccccc1)c1cnc2c(N3CCNCC3)cccc2c1 [INTEPIRDINE] | Activity (Rattus norvegicus [9]): Active; Ki (D(2) dopamine receptor): 997 nM; Ki [4]: 14200 nM
829 nM | Cc1nc2c(N3CCNCC3)ccnc2n1Cc1ccccc1Cl | –
1250 nM | Clc1cccc(CCn2cnc3c(N4CCNCC4)ccnc32)c1 | –
57 nM | CCc1nc2c(N3CCNCC3)ccnc2n1Cc1cc(F)ccc1F | –
42 nM | CCc1nc2c(N3CCNCC3)ccnc2n1CCc1cccc(Cl)c1 | –
33 nM | Clc1cccc(Cn2cnc3c(N4CCNCC4)ccnc32)c1 | –
139 nM | CCc1nc2c(N3CCNCC3)ccnc2n1Cc1ccc(F)c(F)c1 | –
254 nM | Cc1nc2c(N3CCNCC3)nccc2n1Cc1cccc(Cl)c1 | –
61 nM | CC(C)c1nc2c(N3CCNCC3)ccnc2n1Cc1ccccc1F | –
56 nM | CCc1nc2c(N3CCNCC3)ccnc2n1CCc1cccc(F)c1 | –
92 nM | COc1cccc(Cn2c(C(C)C)nc3c(N4CCNCC4)ccnc32)c1 | –
